≈ marks a conversion by molar mass, not a printed value. Calls of active or inactive are those of the source.
Assays:
Cynomolgus monkey [1] = assay: In vivo inhibition of CYP11B1 in cynomolgus monkey assessed as reduction in ACTH-induced cortisol at 0.01 to 1 mg/kg, po preincubated for 1 hr followed by ACTH challenge and measured after 60 mins by LC/MS-MS analysis; type: ADME, organism-based, Macaca fascicularis
Summary of the method: (§1)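 Cynomolgus monkeys preselected as Synacthen responders (at least 2-fold rise in aldosterone, cortisol and corticosterone). Two animals per group. Oral vehicle or compound at 0.01–10 mg/kg in hydroxyethylcellulose/polysorbate 80/paraben suspension (2 mL/kg) at T=0, then 14.5 µg/kg Synacthen i.m. at 1 hr. EDTA blood drawn from -5 min to 24 h. Plasma steroids measured by LC/MS-MS; data shown 60 min after challenge.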

Cynomolgus monkey [2] = assay: In vivo inhibition of CYP11B1 in cynomolgus monkey assessed as reduction in ACTH-induced 11-deoxycortisol at 0.01 to 10 mg/kg, po preincubated for 1 hr followed by ACTH challenge and measured after 60 mins by LC/MS-MS analysis; type: ADME, organism-based, Macaca fascicularis; summary of the method: as §1
Cynomolgus monkey [3] = assay: In vivo inhibition of CYP11B2 in cynomolgus monkey assessed as reduction in ACTH-induced corticosterone at 0.01 to 10 mg/kg, po preincubated for 1 hr followed by ACTH challenge and measured after 60 mins by LC/MS-MS analysis; type: functional, organism-based; conditions: Macaca fascicularis; summary of the method: as §1
Cynomolgus monkey [4] = assay: In vivo inhibition of CYP11B2 in cynomolgus monkey assessed as reduction in ACTH-induced aldosterone at 0.01 to 10 mg/kg, po preincubated for 1 hr followed by ACTH challenge and measured after 60 mins by LC/MS-MS analysis; type: functional, organism-based; conditions: Macaca fascicularis; summary of the method: as §1
Cynomolgus monkey [5] = assay: In vivo inhibition of CYP11B1 in cynomolgus monkey assessed as reduction in ACTH-induced cortisol at 10 mg/kg, po preincubated for 1 hr followed by ACTH challenge and measured after 60 mins by LC/MS-MS analysis; type: ADME, organism-based, Macaca fascicularis; summary of the method: as §1
[6] = molecular target: T1, Cytochrome P450 11B2, mitochondrial (Homo sapiens, UniProt P19099); assay: Inhibition of human CYP11B2 expressed in human renal leiomyoblastoma cells harboring FDXR/FDX using 1-deoxycorticosterone as substrate by HTRF assay; type: cell-based
T1 sequence (P19099 whole entry): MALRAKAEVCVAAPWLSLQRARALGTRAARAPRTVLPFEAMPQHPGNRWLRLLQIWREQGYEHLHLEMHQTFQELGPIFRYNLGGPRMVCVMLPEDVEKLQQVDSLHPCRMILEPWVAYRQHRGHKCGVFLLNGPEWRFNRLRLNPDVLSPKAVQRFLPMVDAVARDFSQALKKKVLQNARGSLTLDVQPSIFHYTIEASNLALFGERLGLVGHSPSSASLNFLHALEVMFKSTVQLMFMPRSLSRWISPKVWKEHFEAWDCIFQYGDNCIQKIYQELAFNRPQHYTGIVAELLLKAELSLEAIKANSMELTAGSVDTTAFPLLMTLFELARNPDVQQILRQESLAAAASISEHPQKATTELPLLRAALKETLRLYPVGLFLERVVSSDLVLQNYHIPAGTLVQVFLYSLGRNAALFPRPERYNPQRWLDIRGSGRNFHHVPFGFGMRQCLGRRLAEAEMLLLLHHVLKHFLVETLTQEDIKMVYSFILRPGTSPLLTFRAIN
Summary of the method: (§2)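 Cells with endogenous FDXR/FDX and no detectable CYP11B activity, stably transfected (CMV promoter, neomycin selection, G-418 400 µg/mL) with CYP11B1 or CYP11B2 of the named species. Assayed in DMEM/F12 with 2.5% charcoal-treated FCS. Substrate 1 µM 11-deoxycorticosterone (B2) or 11-deoxycortisol (B1), 16 hr. Aldosterone or cortisol in supernatant measured by HTRF. IC50 from 4-parameter MMF fit; selectivity factor is the B1/B2 IC50 ratio.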

[7] = Selectivity ratio of IC50 for human CYP11B1 expressed in human renal leiomyoblastoma cells harboring FDXR/FDX to IC50 for human CYP11B2 expressed in human renal leiomyoblastoma cells harboring FDXR/FDX; type: cell-based; summary of the method: as §2
[8] = Solubility of the compound in phosphate buffer at pH 6.5 shaken for 2 hrs followed by overnight incubation; type: physicochemical
Summary of the method: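 Lyophilisation solubility assay run in duplicate from 10 mM DMSO stock. DMSO evaporated and residue redissolved in 0.05 M phosphate, pH 6.5. Stirred 1 hr, shaken 2 hr, left overnight, then filtered. Filtrate and a 1/10 dilution analysed by HPLC-UV against a four-point calibration.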

[9] = Inhibition of cynomolgus monkey CYP11B2 expressed in human G401 cells using 1-deoxycorticosterone as substrate by HTRF assay; type: cell-based, Macaca fascicularis; conditions: g-401; summary of the method: as §2
[10] = Plasma clearance in Wister-Han rat at 1 mg/kg, iv administered as single dose by LC/MS-MS analysis; type: ADME, organism-based; conditions: Wistar-Han
Summary of the method: (§3)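 Male Wistar-Han rats, single dose. IV 1 mg/kg, compound at 0.5 mg/mL in NMP:saline 30/70 (v/v). Oral 3 mg/kg, 0.25 mg/mL in 2% Klucel with 0.1% Polysorbate 80. Three rats per time point. Heparinized blood taken at eight (iv) or seven (po) time points, plasma stored at -20 °C. Plasma levels by LC/MS-MS. Non-compartmental analysis.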

[11] = AUC (0 to infinity) in Wister-Han rat at 3 mg/kg, po administered as single dose by LC/MS-MS analysis; type: ADME, organism-based; parameters: dose 3 mg/kg, route oral, time infinity; conditions: Wistar-Han, in vivo; summary of the method: as §3
[12] = Oral bioavailability in Wister-Han rat at 3 mg/kg administered as single dose by LC/MS-MS analysis; type: ADME, organism-based; conditions: Wistar-Han, in vivo; summary of the method: as §3
[13] = Protein binding in rat plasma assessed as unbound fraction at 1 uM by micro-equilibrium dialysis based LC-MS/MS analysis; type: ADME, cell-free
Summary of the method: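 Equilibrium dialysis of pooled rat or cynomolgus plasma against Soerensen buffer pH 7.4, 12–14 kDa cut-off membrane. Compounds tested in cassettes of 2–5 at 1 μM initial total concentration, with diazepam as control. Dialysis 5 hr at 37 °C under 5% CO₂. Unbound percentage by LC/MS-MS.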

[14] = Intrinsic clearance in rat hepatocytes; type: ADME, cell-based, Hepatocyte; conditions: read-out: CLH
[15] = Intrinsic clearance in cynomolgus monkey hepatocytes; type: ADME, cell-based, Macaca fascicularis, Hepatocyte; conditions: read-out: CLH
[16] = Oral bioavailability in cynomolgus monkey; type: ADME, organism-based, Macaca fascicularis; conditions: in vivo
[17] = Free plasma concentration in cynomolgus monkey at 0.01 mg/kg; type: ADME, organism-based, Macaca fascicularis; conditions: in vivo
Summary of the method: (§4)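 Cynomolgus monkeys, 2 per group, given single oral doses of 0.01, 0.1, 1 or 10 mg/kg as a suspension in hydroxyethylcellulose/polysorbate 80/parabens vehicle, 2 mL/kg. Synacthen 14.5 µg/kg given i.m. at 1 hr. Plasma compound levels by LC/MS-MS. Average free exposure calculated from AUC0-7hr and corrected for plasma protein binding.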

[18] = Free plasma concentration in cynomolgus monkey at 0.1 mg/kg; type: ADME, organism-based, Macaca fascicularis; conditions: in vivo; summary of the method: as §4
[19] = Free plasma concentration in cynomolgus monkey at 1 mg/kg; type: ADME, organism-based, Macaca fascicularis; conditions: in vivo; summary of the method: as §4
[20] = Free plasma concentration in cynomolgus monkey at 10 mg/kg; type: ADME, organism-based, Macaca fascicularis; conditions: in vivo; summary of the method: as §4
[21] = molecular target: T1, Cytochrome P450 11B2, mitochondrial; assay: Inhibition of CYP11B2 in H295R cell assessed as reduction in 18-hyroxycorticosterone by LC/MS-MS method

CCS(=O)(=O)N1CC(Oc2cncc(N3C(=O)c4ccc(Cl)cc4C3(C)C)c2)C1
Activity (Cynomolgus monkey [1]): Non-Toxic | Activity (Cynomolgus monkey [2]): Non-Toxic | inhibition (Cynomolgus monkey [3]): inactive | inhibition (Cynomolgus monkey [4]): Active | Activity (Cynomolgus monkey [5]): Toxic | IC50 [6]: 4 nM | Ratio IC50 [7]: 162 | solubility at 2 h [8]: 78 µg/mL (≈ 179 µM) | IC50 [9]: 2 nM | clearance [10]: 3.8 mL/min/kg | AUC(0-inf) [11]: 6370 ng·h/mL | bioavailability [12]: 45% | fraction unbound at 1 µM [13]: 0.052 | CLint scaled [14]: 26.7 mL/min/kg | CLint scaled [15]: 7.2 mL/min/kg | bioavailability [16]: 19% | Cp(f) [17]: 0.075 ng/mL | Cp(f) [18]: 0.825 ng/mL | Cp(f) [19]: 10.3 ng/mL | Cp(f) [20]: 86.46 ng/mL | IC50 [21]: < 1 nM

From ChEMBL document CHEMBL4616681, “Discovery of 3-Pyridyl Isoindolin-1-one Derivatives as Potent, Selective, and Orally Active Aldosterone Synthase (CYP11B2) Inhibitors” (J Med Chem, 2020)
